Calls of active or inactive are those of the source. The rule behind the calls is not given here. Bounds are passed on as bounds.

Series [1] concerns Trypanosoma cruzi. The experiment in a line: Antitrypanosomal activity against bloodstream forms of Trypanosoma cruzi Y after 24 hrs by light microscopy in presence of 50% mouse blood. Type of series: functional, organism-based. Put shortly:
(§1)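 Bloodstream trypomastigotes kept at 4°C for 24 h in freshly isolated 50% mouse blood with serial dilutions (up to 32 μM). Motile live parasites counted in a Neubauer chamber by light microscopy; IC50 calculated as concentration reducing parasite number by 50%.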

For series [2], the system named is Trypanosoma cruzi. Description: Antitrypanosomal activity against bloodstream forms of Trypanosoma cruzi Columbian after 24 hrs by light microscopy in presence of 50% mouse blood. Type of series: functional, organism-based. In outline:
as §1

In series [3] the test system is Trypanosoma cruzi. Description: Antitrypanosomal activity against bloodstream forms of Trypanosoma cruzi YuYu after 24 hrs by light microscopy in presence of 50% mouse blood. Type of series: functional, organism-based. Put shortly:
as §1

Series [4] has as its system Trypanosoma cruzi. Description: Antitrypanosomal activity against bloodstream forms of Trypanosoma cruzi CL after 24 hrs by light microscopy in presence of 50% mouse blood. Type of series: functional, organism-based. In outline:
as §1

In series [5] the test system is Trypanosoma cruzi. The experiment in a line: Antitrypanosomal activity against Trypanosoma cruzi Y infected in Swiss-Webster mouse assessed as decrease in parasite-induced weight loss at 100 mg/kg/day, ip administered 5 days post-infection for 10 consecutive days measured on day 120. Type of series: functional, organism-based. Put shortly:
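Body weight of infected, treated mice followed from 0 to 120 dpi.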

Series [6] is described as follows: Toxicity in […](H-2k) mouse assessed as mortality at cumulative dose of 100 mg/kg, po measured after 48 hrs. The following applies: in vivo, read-out: Activity. The series is classed as organism-based. More on the design: dose 100 mg/kg, route oral.
The test system of series [7] is Mus musculus. Description: Hepatotoxicity in Swiss-Webster mouse assessed as effect on GPT level at 50 mg/kg/day, ip administered 21 days postinfection measured on day 120. The series is classed as toxicity, organism-based. More on the design: route intraperitoneal. The following applies: in vivo, 504 h.
Series [8] has as its system Mus musculus. The experiment in a line: Cytotoxicity against Swiss-Webster mouse assessed as effect on creatine kinase at 100 mg/kg/day measured after 14 days postinfection. Type of series: organism-based. The following applies: in vivo, 336 h.
For series [9], the system named is Trypanosoma cruzi. Description: Antitrypanosomal activity against Trypanosoma cruzi Columbian bloodstream forms infected in C3H mouse assessed as decrease in parasite load at 100 mg/kg/day, ip administered 5 days postinfection for 10 consecutive days measured after 31 days. Type of series: functional. Also noted: scale not given: the % may be the effect or the level left. The following applies: route intraperitoneal. Put shortly:
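C3H/He mice infected i.p. with 10^3 or 5 × 10^3 Colombian strain bloodstream forms. Treated daily for 10 days with 0.1 ml i.p. or by gavage, reference drug given by gavage. Parasitemia measured by the Pizzi-Brener method; n ≥ 6 parasitemic mice per group.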

The subject of series [10] is Trypanosoma cruzi. The experiment in a line: Antitrypanosomal activity against Trypanosoma cruzi Y bloodstream forms infected in Swiss-Webster mouse assessed as decrease in parasite load at 100 mg/kg/day, po administered 8 days postinfection measured on day 2. Type of series: functional, organism-based. In outline: (§2)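 Male Swiss mice infected i.p. with 10^4 Y strain bloodstream forms. Given 0.2 ml i.p. at 5 and 8 dpi, or daily for 10 days from 5 dpi; reference drug given by gavage. Parasitemia measured by the Pizzi-Brener method, cumulative mortality checked daily to 120 dpi, n ≥ 6 per group.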

For series [11], the system named is Trypanosoma cruzi. Description: Antitrypanosomal activity against Trypanosoma cruzi 855 epimastigotes after 24 hrs by light microscopy. The series is classed as functional, organism-based. To be noted: Trypanosoma cruzi, 855, 24 h. Put shortly: (§3)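 Epimastigotes from 5-day exponential cultures, 5 × 10^6 parasites/ml in LIT medium, incubated at 28°C up to 96 h with DB766 0 to 32 μM or Bz 0 to 250 μM. Counted daily in a Neubauer chamber. IC50 averaged from at least three determinations in duplicate.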

Series [12] deals with Trypanosoma cruzi. Description: Antitrypanosomal activity against Trypanosoma cruzi Columbian bloodstream forms infected in C3H mouse assessed as survival of mouse at 100 mg/kg/day, ip administered 5 days postinfection for 10 consecutive days measured after 31 days. Type of series: functional. The following applies: route intraperitoneal. In outline:
(§4)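 Male C3H/He (H-2k) mice infected i.p. with 5 × 10^3 Colombian-strain bloodstream trypomastigotes; only parasitemia-positive mice grouped (n ≥ 6). DB766 100 mg/kg/day given i.p. (0.1 ml) or by gavage (0.1 ml), daily for 10 treatments. Parasitemia by Pizzi-Brener method; mortality checked daily, expressed as cumulative percentage.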

Series [13] has as its system Mus musculus. The experiment in a line: Hepatotoxicity in Swiss-Webster mouse assessed as increased GPT level at 100 mg/kg/day, ip administered 21 days postinfection measured on day 120. Type of series: toxicity, organism-based. Also noted: route intraperitoneal. To be noted: in vivo, 504 h.
The subject of series [14] is Trypanosoma cruzi. The experiment in a line: Antitrypanosomal activity against Trypanosoma cruzi Y bloodstream forms infected in Swiss-Webster mouse assessed as survival of mouse at 100 mg/kg/day, ip administered 8 days postinfection measured on day 120. The series is classed as functional, organism-based. In outline: as §2
Series [15] relates to Mus musculus. Description: Hepatotoxicity against Swiss-Webster mouse assessed as GPT at 100 mg/kg/day measured after 14 days postinfection. Type of series: toxicity, organism-based. To be noted: in vivo, 336 h.
Series [16] relates to Mus musculus. Description: Hepatotoxicity in Swiss-Webster mouse assessed as effect on GPT level at 25 mg/kg/day, ip administered 21 days postinfection measured on day 120. Type of series: toxicity, organism-based. The following applies: in vivo, 504 h. More on the design: route intraperitoneal.
Series [17] deals with Trypanosoma cruzi. Description: Antitrypanosomal activity against Trypanosoma cruzi 875 epimastigotes after 24 hrs by light microscopy. Type of series: functional, organism-based. The following applies: Trypanosoma cruzi, 875, 24 h. In outline:
as §3

Series [18] relates to Mus musculus. The experiment in a line: Toxicity in male Swiss-Webster mouse assessed as mortality at cumulative dose of 200 mg/kg, ip measured after 48 hrs. The series is classed as organism-based. Also noted: dose 200 mg/kg, route intraperitoneal. To be noted: in vivo. In outline:
(§5)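 Uninfected 8–10-week-old female and male Swiss Webster and C3H/He (H-2k) mice injected i.p. on day 1 every 2 h with escalating doses: 5, 15, 30, 50 and 100 mg/kg (cumulative 20, 50, 100, 200 mg/kg). Toxic and subtoxic signs inspected on days 2–3 per OECD guidelines; tolerated dose set at 48 h.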

For series [19], the system named is Mus musculus. Description: Toxicity in […](H-2k) mouse assessed as effect on creatine kinase level at 100 mg/kg/day, po. More on the design: route oral. The series is classed as organism-based. The following applies: in vivo.
Series [20] concerns Trypanosoma cruzi. The experiment in a line: Antitrypanosomal activity against Trypanosoma cruzi MS1523 epimastigotes after 24 hrs by light microscopy. Type of series: functional, organism-based. To be noted: MS1523, 24 h. In outline: as §3
Series [21] relates to Trypanosoma cruzi. Description: Antitrypanosomal activity against Trypanosoma cruzi Y bloodstream forms infected in Swiss-Webster mouse assessed as decrease in parasite load at 100 mg/kg/day, po administered 5 days postinfection for 10 alternate days measured after 31 days. More on the design: scale not given: the % may be the effect or the level left. Type of series: functional. In outline: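 Male Swiss mice infected with 10^4 Y strain bloodstream forms and treated every other day with 100 mg/kg/day, reference drug by gavage. Parasitemia measured by the Pizzi-Brener method.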

Series [22] deals with Trypanosoma cruzi. Description: Antitrypanosomal activity against Trypanosoma cruzi Columbian bloodstream forms infected in C3H mouse assessed as decrease in parasite load at 100 mg/kg/day, ip administered 21 days postinfection measured on day 46. The series is classed as functional, organism-based. Put shortly:
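C3H/He mice infected i.p. with 10^2 Colombian strain bloodstream forms. Treatment started at parasitemia onset (21 dpi) with daily doses for 10 treatments, 0.1 ml i.p. Parasitemia measured by the Pizzi-Brener method; n ≥ 6 parasitemic mice per group.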

Series [23] deals with Trypanosoma cruzi. Description: Antitrypanosomal activity against Trypanosoma cruzi 960 epimastigotes after 24 hrs by light microscopy. The series is classed as functional, organism-based. The following applies: Trypanosoma cruzi, 960, 24 h. In outline: as §3
The subject of series [24] is Trypanosoma cruzi. Description: Antitrypanosomal activity against Trypanosoma cruzi RBVIII epimastigotes after 24 hrs by light microscopy. The series is classed as functional, organism-based. Put shortly:
as §3

Series [25] concerns Mus musculus. Description: Toxicity in […](H-2k) mouse assessed as mortality at cumulative dose of 200 mg/kg, ip measured after 48 hrs. Type of series: organism-based. More on the design: dose 200 mg/kg, route intraperitoneal. The following applies: in vivo. In outline: as §5
In series [26] the test system is Trypanosoma cruzi. The experiment in a line: Antitrypanosomal activity against Trypanosoma cruzi 956 epimastigotes after 24 hrs by light microscopy. Type of series: functional, organism-based. To be noted: Trypanosoma cruzi, 956, 24 h. In outline:
as §3

Series [27] has as its system Mus musculus. Description: Toxicity in female Swiss-Webster mouse assessed as mortality at cumulative dose of 200 mg/kg, ip measured after 48 hrs. Type of series: organism-based. Also noted: dose 200 mg/kg, route intraperitoneal. To be noted: in vivo. Put shortly:
as §5

Series [28] relates to Trypanosoma cruzi. Description: Antitrypanosomal activity against Trypanosoma cruzi 958 epimastigotes after 24 hrs by light microscopy. The series is classed as functional, organism-based. The following applies: Trypanosoma cruzi, 958, 24 h. In outline:
as §3

The test system of series [29] is Trypanosoma cruzi. The experiment in a line: Antitrypanosomal activity against Trypanosoma cruzi Y epimastigotes after 24 hrs by light microscopy. The series is classed as functional, organism-based. In outline: as §3
In series [30] the test system is Mus musculus. The experiment in a line: Toxicity in male Swiss-Webster mouse assessed as weight loss at cumulative dose of 200 mg/kg, ip measured after 48 hrs. The series is classed as organism-based. More on the design: dose 200 mg/kg, route intraperitoneal. The following applies: in vivo. Put shortly:
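Acute toxicity in 8–10-week-old Swiss Webster mice. i.p. injections every 2 h of 5, 15, 30, 50 and 100 mg/kg (cumulative 200 mg/kg) on day 1. Toxic and subtoxic signs inspected on days 2 and 3 per OECD guidelines; outcome read 48 h after injection.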

For series [31], the system named is Trypanosoma cruzi. Description: Antitrypanosomal activity against Trypanosoma cruzi Columbian bloodstream forms infected in C3H mouse assessed as survival of mouse at 100 mg/kg/day, po administered 5 days postinfection for 10 consecutive days measured after 31 days. Type of series: functional. Put shortly:
as §4

Series [32] deals with Mus musculus. Description: Cardiotoxicity in […] mouse assessed as effect on heart rate level at 100 mg/kg/day, po. More on the design: route oral. The series is classed as toxicity, organism-based. To be noted: in vivo. Put shortly:
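Colombian strain, 5 × 10³ bloodstream forms i.p. into male C3H/He mice; 100 mg/kg/day given i.p. or by gavage (0.1 ml) daily for 10 doses from parasitemia onset. Mice sedated with diazepam (20 mg/kg i.p.), supine; eight-lead ECG from subcutaneous limb needle electrodes plus precordial lead II. Signal-averaged ECG; heart rate as beats per minute.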

For the compound `N=C(N)c1ccc(-c2ccc(-c3ccc(C(=N)N)cc3)o2)cc1` [FURAMIDINE], the IC50 in the series on Trypanosoma cruzi [1], in the series on Trypanosoma cruzi [2], with Trypanosoma cruzi [3] and in the series with Trypanosoma cruzi [4] was > 32 µM in each case.

As to `O=C(Cn1ccnc1[N+](=O)[O-])NCc1ccccc1` [BENZNIDAZOLE], the result in the series on Trypanosoma cruzi [5] was Active. In [6], the mortality at 48 h is 100%. Further, the Activity result was “Non-toxic” in the series with Mus musculus [7]; “Non-toxic” in the series on Mus musculus [8]; 100% in the series with Trypanosoma cruzi [9]; 99% in the series with Trypanosoma cruzi [12]; “Toxic” in the series with Mus musculus [13]; “Non-toxic” with Mus musculus [15]. Further, the Activity result is recorded as “Non-toxic” with Mus musculus [16]; “Non-toxic” with Mus musculus [18]; 68% in the series with Mus musculus [19]; 79.4% with Trypanosoma cruzi [21]; “Non-toxic” with Mus musculus [25]; “Non-toxic” in the series on Mus musculus [27]. Also, the Activity with Mus musculus [30] was 7%; in the series on Trypanosoma cruzi [31], 100%; with Mus musculus [32], “Non-toxic”. In addition, the result with Trypanosoma cruzi [10], in the series with Trypanosoma cruzi [14] and in the series on Trypanosoma cruzi [22] was inactive. Further, the IC50 in the series with Trypanosoma cruzi [11] was 12.6 µM; with Trypanosoma cruzi [17], 7.9 µM; with Trypanosoma cruzi [20], 5.3 µM; with Trypanosoma cruzi [23] it was 6.44 µM; in the series with Trypanosoma cruzi [24] it was 5.06 µM; in the series with Trypanosoma cruzi [26] it was 3.96 µM. The IC50 in the series on Trypanosoma cruzi [28] is 13.7 µM; in the series on Trypanosoma cruzi [29], 7.65 µM. Besides, the IC90 came to 226 µM in the series with Trypanosoma cruzi [11]; 196 µM with Trypanosoma cruzi [17]; 30.6 µM in the series with Trypanosoma cruzi [20]; 38.2 µM in the series on Trypanosoma cruzi [23]; 35.7 µM with Trypanosoma cruzi [24]; 20.4 µM with Trypanosoma cruzi [26]. Further, the IC90 with Trypanosoma cruzi [28] was found to be 58.3 µM; in the series on Trypanosoma cruzi [29] it was 86.6 µM.

For the origin of these results see ChEMBL document CHEMBL1649306, “Arylimidamide DB766, a potential chemotherapeutic candidate for Chagas' disease treatment” (Antimicrob Agents Chemother, 2010).
